Measurements as given in ChEMBL document CHEMBL4706596, “Synthesis, biological evaluation, in silico modeling and crystallization of novel small monocationic molecules with potent antiproliferative activity by dual mechanism” (Eur J Med Chem, 2020).
Each block holds one compound with its values, some of them ahead of it.

Experiments:
[1] = test system: CCRF-CEM; assay: Antiproliferative activity against human CCRF-CEM cells assessed as inhibition of cell proliferation incubated for 72 hrs by MTT assay; type: functional
Procedure, shortened: (§1)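 Cells seeded at 8 × 10³/well and held 18 h at 37 °C, 5% CO₂. Medium then replaced with compound at several concentrations for 72 h at 37 °C, followed by MTT viability read-out. GI50 is taken against cells given the maximum DMSO (0.25%), which is set as 100% viability. Dose-response curves come from at least three independent experiments run in triplicate and are reported as mean ± SE.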

[2] = Inhibition of [methyl-14C]choline uptake in human HT-29 cells at 10 uM incubated for 10 mins followed by removal of medium containing compound and subsequent addition of [methyl-14C]choline measured after 5 mins relative to control; type: functional; conditions: HT-29, 10 min
Procedure, shortened: (§2)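 Cells at 200,000/well were incubated for 10 min at 37 °C in medium with or without CKα1 inhibitor. The medium was then removed and cells were exposed to [methyl-¹⁴C]choline (31 Ci/mol) for 5 min at 37 °C. Uptake was stopped by aspiration and two ice-cold PBS washes containing choline. Inhibition is expressed as % of untreated control.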

[3] = test system: HT-29; assay: Antiproliferative activity against human HT-29 cells assessed as inhibition of cell proliferation incubated for 72 hrs by MTT assay; type: functional; procedure, shortened: as §1
[4] = Inhibition of [methyl-14C]choline uptake in human HepG2 cells at 10 uM incubated for 10 mins followed by removal of medium containing compound and subsequent addition of [methyl-14C]choline measured after 5 mins relative to control; type: functional; conditions: HepG2, 10 min; procedure, shortened: as §2
[5] = Inhibition of [methyl-14C]choline uptake in human HepG2 cells at 30 uM incubated for 10 mins followed by removal of medium containing compound and subsequent addition of [methyl-14C]choline measured after 5 mins relative to control; type: functional; conditions: HepG2, 10 min; procedure, shortened: as §2
[6] = test system: RS4-11; assay: Antiproliferative activity against human RS4-11 cells assessed as inhibition of cell proliferation incubated for 72 hrs by MTT assay; type: functional; procedure, shortened: as §1
[7] = target: T1, Choline kinase alpha (Homo sapiens, UniProt P35790); assay: Inhibition of human CKalpha1 assessed as reduction in 14C incorporation from [methyl-14C]choline to […] at 10 uM using [methyl-14C]choline as substrate preincubated for 5 mins in presence of ATP and MgCl2 followed by substrate addition and measured after 10 mins by liquid scintillation counting method relative to control; conditions: time 15.0 min
Procedure, shortened: (§3)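 Purified human CKα1 (20 ng) in 100 mM Tris pH 8.5 with 10 mM MgCl₂ and 10 mM ATP, DMSO ≤0.1%, was preincubated 5 min at 37 °C. Reaction was started with 1 mM [methyl-¹⁴C]choline (4500 dpm/nmol), run 10 min at 37 °C and stopped in boiling water. Product was separated by silica TLC, scraped and scintillation-counted against DMSO controls. At least three experiments were run; IC50 was obtained from sigmoidal dose-response fits.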
Target sequence in this assay (P35790 whole entry, looked up): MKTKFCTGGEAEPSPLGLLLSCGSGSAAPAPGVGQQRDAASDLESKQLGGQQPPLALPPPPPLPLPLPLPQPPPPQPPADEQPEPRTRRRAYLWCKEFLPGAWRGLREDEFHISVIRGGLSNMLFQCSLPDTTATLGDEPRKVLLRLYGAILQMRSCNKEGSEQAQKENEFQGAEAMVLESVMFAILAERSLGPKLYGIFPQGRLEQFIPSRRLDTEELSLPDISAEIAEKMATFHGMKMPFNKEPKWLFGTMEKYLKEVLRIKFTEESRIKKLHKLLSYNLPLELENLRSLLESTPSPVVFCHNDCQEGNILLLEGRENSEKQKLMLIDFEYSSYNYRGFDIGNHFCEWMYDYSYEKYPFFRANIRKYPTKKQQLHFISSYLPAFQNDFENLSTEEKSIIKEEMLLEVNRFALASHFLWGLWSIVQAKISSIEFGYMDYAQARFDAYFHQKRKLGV

[8] = target: T1, Choline kinase alpha; assay: Inhibition of human CKalpha1 assessed as reduction in 14C incorporation from [methyl-14C]choline to […] at 30 uM using [methyl-14C]choline as substrate preincubated for 5 mins in presence of ATP and MgCl2 followed by substrate addition and measured after 10 mins by liquid scintillation counting method relative to control; conditions: time 15.0 min; procedure, shortened: as §3
Target sequence in this assay (P35790 whole entry, looked up): as above

[9] = Inhibition of [methyl-14C]choline uptake in human HT-29 cells at 30 uM incubated for 10 mins followed by removal of medium containing compound and subsequent addition of [methyl-14C]choline measured after 5 mins relative to control; type: functional; conditions: HT-29, 10 min; procedure, shortened: as §2
[10] = test system: HeLa; assay: Antiproliferative activity against human HeLa cells assessed as inhibition of cell proliferation incubated for 72 hrs by MTT assay; type: functional; procedure, shortened: as §1
[11] = target: T1, Choline kinase alpha; assay: Binding affinity to human CKalpha1 assessed as dissociation constant by spectroflurometry
Procedure, shortened: (§4)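 Purified human CK (cloned as reported earlier) at 1 µM was titrated with compound in 25 mM Tris, 150 mM NaCl, pH 7.5 at 25 °C. Compound ranges were 0.1–10 µM for CKα1 and 0.5–200 µM for CKβ. Tryptophan quenching was read with excitation at 280 nm, emission 300–400 nm and 5 nm slits. DMSO-matched controls were run, and Kd was fitted to a single-site model. Results are given as mean ± SD.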
Target sequence in this assay (P35790 whole entry): as the sequence (P35790 whole entry, looked up) above

[12] = target: T1, Choline kinase alpha; assay: Inhibition of human CKalpha1 assessed as reduction in 14C incorporation from [methyl-14C]choline to […] at 50 uM using [methyl-14C]choline as substrate preincubated for 5 mins in presence of ATP and MgCl2 followed by substrate addition and measured after 10 mins by liquid scintillation counting method relative to control; conditions: time 15.0 min; procedure, shortened: as §3
Target sequence in this assay (P35790 whole entry, looked up): as above

[13] = target: Choline/ethanolamine kinase (Homo sapiens, UniProt Q9Y259); assay: Binding affinity to human CKbeta assessed as dissociation constant by spectroflurometry; procedure, shortened: as §4
[14] = organism: Homo sapiens; assay: Selectivity index, ratio of Kd for human CKbeta to Kd for human CKalpha1

Chain of Choline/ethanolamine kinase (Q9Y259 whole entry): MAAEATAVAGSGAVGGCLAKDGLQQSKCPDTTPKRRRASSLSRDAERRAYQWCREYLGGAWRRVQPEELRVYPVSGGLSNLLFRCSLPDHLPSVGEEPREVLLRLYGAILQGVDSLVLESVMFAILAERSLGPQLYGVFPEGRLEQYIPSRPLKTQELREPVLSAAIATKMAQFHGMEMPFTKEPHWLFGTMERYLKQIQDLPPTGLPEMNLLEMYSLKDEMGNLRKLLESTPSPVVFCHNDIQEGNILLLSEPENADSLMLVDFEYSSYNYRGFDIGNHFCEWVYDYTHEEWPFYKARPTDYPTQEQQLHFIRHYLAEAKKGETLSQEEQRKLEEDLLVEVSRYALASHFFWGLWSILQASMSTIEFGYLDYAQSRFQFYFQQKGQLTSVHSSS

SMILES: FC(F)(F)c1ccc(C[N+]23CCC(CC2)CC3)cc1
GI50 [1]: > 100 µM
inhibition at 10 µM [2]: 9.1%
GI50 [3]: > 100 µM
inhibition at 10 µM [4]: 5.1%
inhibition at 30 µM [5]: 17.7%
GI50 [6]: > 100 µM
inhibition [7]: 8.07%
inhibition [8]: 24.7%
inhibition at 30 µM [9]: 2.4%
GI50 [10]: 90.8 µM

SMILES: Clc1ccc2c(N3CCCC3)cc[n+](Cc3ccccc3)c2c1
GI50 [1]: 3.4 µM
GI50 [3]: 4.1 µM
GI50 [6]: 1.23 µM
inhibition [7]: 31.5%
inhibition [8]: 35%
GI50 [10]: 19.6 µM

SMILES: Clc1ccc2c(N3CCCCCC3)cc[n+](Cc3ccccc3)c2c1
inhibition [12]: 38.7%
Kd [13]: 33 µM
GI50 [1]: 0.56 µM
Ratio [14]: 83
GI50 [3]: 4.6 µM
GI50 [6]: 0.03 µM
inhibition [7]: 35.8%
inhibition [8]: 27.5%
GI50 [10]: 16.2 µM
Kd [11]: 0.4 µM

SMILES: OC1C[N+]2(Cc3ccc(-c4ccccc4)cc3)CCC1CC2 (centres undefined)
GI50 [1]: 16.9 µM
GI50 [3]: 34 µM
GI50 [6]: 1.7 µM
inhibition [7]: 45.6%
inhibition [8]: 53%
GI50 [10]: 27.5 µM

SMILES: c1ccc(-c2ccc(C[n+]3ccc(N4CCCCCC4)c4ccccc43)cc2)cc1
GI50 [1]: 8.6 µM
GI50 [3]: 17.5 µM
GI50 [6]: 12.8 µM
GI50 [10]: 14.8 µM

SMILES: Clc1ccc2c(N3CCCC3)cc[n+](Cc3ccc(-c4ccccc4)cc3)c2c1
GI50 [1]: 0.04 µM
GI50 [3]: 0.04 µM
GI50 [6]: 0.05 µM
inhibition [7]: 36.9%
inhibition [8]: 46.3%
GI50 [10]: 0.28 µM

SMILES: c1cc(N2CCCC2)ccn1
Kd [11]: 49 µM

SMILES: FC(F)(F)c1ccc(C[n+]2ccc(N3CCCCCC3)c3ccc(Cl)cc32)cc1
GI50 [1]: 4.6 µM
GI50 [3]: 5.4 µM
GI50 [6]: 3.2 µM
inhibition [7]: 34.7%
inhibition [8]: 52.7%
GI50 [10]: 4.7 µM

SMILES: c1ccc(-c2ccc(C[N+]34CCC(CC3)CC4)cc2)cc1
GI50 [1]: 11.8 µM
GI50 [3]: 24.7 µM
GI50 [6]: 2.6 µM
inhibition [7]: 26.6%
inhibition [8]: 30.2%
GI50 [10]: 29.9 µM

SMILES: OC1C[N+]2(Cc3ccc(C(F)(F)F)cc3)CCC1CC2 (centres undefined)
GI50 [1]: > 100 µM
inhibition at 10 µM [2]: 17.6%
GI50 [3]: > 100 µM
inhibition at 10 µM [4]: 14.3%
inhibition at 30 µM [5]: 15.1%
GI50 [6]: > 100 µM
inhibition at 30 µM [9]: 21.6%
GI50 [10]: 82.3 µM

SMILES: c1ccc(-c2ccc(C[n+]3ccc(N4CCCC4)cc3)cc2)cc1
GI50 [1]: 0.18 µM
inhibition at 10 µM [2]: 56.7%
GI50 [3]: 0.16 µM
inhibition at 10 µM [4]: 70.3%
inhibition at 30 µM [5]: 84.3%
GI50 [6]: 0.22 µM
inhibition [8]: 28%
inhibition at 30 µM [9]: 79.5%
GI50 [10]: 0.95 µM
Kd [11]: 0.67 µM

Further lines, with some results ahead:

GI50 [1]: 0.3 µM
GI50 [3]: 0.23 µM
GI50 [6]: 0.14 µM
GI50 [10]: 0.91 µM
SMILES: CN(c1ccc(Cl)cc1)c1cc[n+](Cc2ccc(-c3ccccc3)cc2)cc1
inhibition at 10 µM [2]: 78.4%
inhibition at 10 µM [4]: 83.3%
inhibition at 30 µM [5]: 94.8%
inhibition at 30 µM [9]: 95%

GI50 [1]: 0.43 µM
GI50 [3]: 0.29 µM
GI50 [6]: 0.83 µM
inhibition [7]: 18.9%
inhibition [8]: 26.4%
GI50 [10]: 0.74 µM
Kd [11]: 1.7 µM
SMILES: CN(C)c1cc[n+](Cc2ccc(-c3ccccc3)cc2)cc1

GI50 [1]: 12 µM
GI50 [3]: 8.1 µM
GI50 [6]: 7.6 µM
GI50 [10]: 42.1 µM
SMILES: FC(F)(F)c1ccc(C[n+]2ccc(N3CCCC3)cc2)cc1

GI50 [1]: 54.3 µM
GI50 [3]: > 100 µM
GI50 [6]: 30.3 µM
inhibition [8]: 37.2%
GI50 [10]: 44.2 µM
Kd [11]: 14 µM
SMILES: CN(C)c1cc[n+](Cc2ccccc2)cc1

Kd [11]: 45 µM
SMILES: Clc1ccc2c(N3CCCCCC3)ccnc2c1

inhibition [12]: 27.8%
GI50 [1]: 5.3 µM
GI50 [3]: 38 µM
GI50 [6]: 8.3 µM
inhibition [7]: 11.1%
inhibition [8]: 19.6%
GI50 [10]: 66 µM
Kd [11]: 24 µM
SMILES: c1ccc(C[n+]2ccc(N3CCCC3)cc2)cc1

Kd [11]: 35 µM
SMILES: CN(C)c1ccncc1

GI50 [1]: 2.1 µM
GI50 [3]: 3 µM
GI50 [6]: 2.7 µM
GI50 [10]: 2.1 µM
SMILES: CN(c1ccccc1)c1cc[n+](Cc2ccc(C(F)(F)F)cc2)c2cc(Cl)ccc12

Kd [11]: 82 µM
SMILES: CN(c1ccccc1)c1ccnc2cc(Cl)ccc12

GI50 [1]: 18 µM
GI50 [3]: 11.2 µM
GI50 [6]: 7.9 µM
inhibition [7]: 25.4%
inhibition [8]: 33.5%
GI50 [10]: 23.2 µM
SMILES: CN(C)c1cc[n+](Cc2ccc(C(F)(F)F)cc2)cc1
inhibition at 10 µM [2]: 14.3%
inhibition at 10 µM [4]: 11.7%
inhibition at 30 µM [5]: 16.9%
inhibition at 30 µM [9]: 22.7%

GI50 [1]: 2 µM
GI50 [3]: 1.3 µM
GI50 [6]: 1.3 µM
inhibition [7]: 10.4%
inhibition [8]: 14.5%
GI50 [10]: 2.6 µM
SMILES: CN(c1ccc(Cl)cc1)c1cc[n+](Cc2ccc(C(F)(F)F)cc2)c2cc(Cl)ccc12

inhibition [12]: 18.6%
Kd [13]: 36 µM
GI50 [1]: 2.2 µM
Ratio [14]: 41
GI50 [3]: 4.5 µM
GI50 [6]: 3 µM
inhibition [7]: 23.1%
inhibition [8]: 28.4%
GI50 [10]: 16.3 µM
Kd [11]: 0.89 µM
SMILES: CN(c1ccccc1)c1cc[n+](Cc2ccccc2)c2cc(Cl)ccc12

GI50 [1]: 3 µM
GI50 [3]: 12.9 µM
GI50 [6]: 1 µM
inhibition [8]: 24.9%
GI50 [10]: 15 µM
SMILES: FC(F)(F)c1ccc(C[n+]2ccc(N3CCCC3)c3ccc(Cl)cc32)cc1
